Data set [1] relates to Trypanosoma cruzi. In words: Antitrypanosomal activity against Trypanosoma cruzi Tulahuen infected in mouse NIH/3T3 cells assessed as multimode parasite growth inhibition after 4 days by beta-galactosidase reporter gene assay. Type of data set: functional, organism-based. The settings on record: NIH3T3, 96 h. The essentials: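 Recombinant Tulahuen T. cruzi stably expressing a beta-galactosidase reporter, cocultured with mouse NIH/3T3 fibroblast host cells. Compounds added to host cells before infection with parasites; growth inhibition read by reporter; IC50 in nM.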
(In a reporter assay the amount or activity of a reporter protein is the signal.)

A short description of data set [2]: Solubility of the compound in phosphate buffer saline. Format: physicochemical.
The test system of data set [3] is Trypanosoma cruzi. In words: Trypanocidal activity against Trypanosoma cruzi CA-I/72 infected in BESM cells assessed as parasite re-emergence at 370 nM measured over 29 days of drug treatment. Type of data set: functional, organism-based. The essentials: (§1)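 T. cruzi-infected bovine embryo skeletal muscle (BESM) cells treated with varying compound concentrations for 20 or 29 days, compound refreshed every other day, then followed up to 36 days post-treatment. Trypomastigote emergence into medium checked visually daily through treatment and post-treatment phases; no re-emergence taken as trypanocidal, delayed emergence as trypanostatic.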

The next data set has as its system Plasma. In words: Metabolic stability in human plasma. Type of data set: ADME, cell-free.
Data set [4] deals with Trypanosoma cruzi. In words: Antitrypanosomal activity against amastigote stage of Trypanosoma cruzi Tulahuen infected in rat L6 cells assessed as parasite growth inhibition after 96 hrs by beta-galactosidase reporter gene assay. Format: functional, organism-based. The settings on record: L6, 96 h.
Data set [5] concerns Trypanosoma cruzi. Briefly: Trypanocidal activity against Trypanosoma cruzi CA-I/72 infected in BESM cells assessed as parasite re-emergence at 370 nM treated for 29 days measured after 36 days. Format: functional, organism-based. The essentials:
as §1

The nature of data set [6]: Metabolic stability in mouse microsomes assessed as compound remaining at 1 uM after 1 hr. Type of data set: ADME, Microsome. The settings on record: read-out: Stability. An outline of the steps: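 Mouse liver microsomes incubated 1 h with compound at 1 μM; result expressed as percent of compound remaining.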

Converted amounts (≈) assume the structure as drawn. The source made the active and inactive calls. The calls are words filed in the database; no cut-off is given here. Where only a bound is given, the exact number is not on record here.

One molecule from ChEMBL document CHEMBL3108709, “Diversity-oriented synthesis yields a new drug lead for treatment of chagas disease” (ACS Med Chem Lett, 2014) can be followed below.

Consider `C[C@H](CO)N1C[C@H](C)[C@H](CN(C)Cc2ccc(Oc3ccccc3)cc2)Oc2c(NC(=O)c3ccncc3)cccc2C1=O`, for which the IC50 (in general, the concentration needed to halve the response being measured) with Trypanosoma cruzi [1] is 0.016 µM; with Trypanosoma cruzi [4], 0.075 µM. For the same molecule, the concentration in solution in data set [2] (solubility) was 98 µM (≈ 58.3 µg/mL). The outcome in the data set with Trypanosoma cruzi [3] and in the data set on Trypanosoma cruzi [5] was Active. For the same molecule, in the data set on Plasma, the Stability result is “Unstable”. Further, the remaining at 1 h, 1 µM in data set [6] is less than 1%.
